Experimental data taken from ChEMBL document CHEMBL2390929, “New nitric oxide donating 1,2,4-triazole/oxime hybrids: synthesis, investigation of anti-inflammatory, ulceroginic liability and antiproliferative activities” (Bioorg Med Chem, 2013).

Key:
HT-29 = assay: Cytotoxicity against human HT-29 cells assessed as cell growth at 10^-5 M after 48 hrs by SRB assay; format: functional; conditions: HT-29, 48 h, read-out: Activity
How it was run: (§1)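 NCI 60-cell-line primary one-dose screen across nine tumour subpanels. Compound added at a single concentration of 10^-5 M and cultures incubated 48 h. Endpoint was sulforhodamine B protein staining read spectrophotometrically, with growth expressed as percent of untreated control cells.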

SNB-75 = assay: Cytotoxicity against human SNB75 cells assessed as cell growth at 10^-5 M after 48 hrs by SRB assay; format: functional; conditions: SNB-75, 48 h, read-out: Activity
How it was run: (§2)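 NCI-60 one-dose screen across nine tumour subpanels. Each agent added once at 10^-5 M, cultures incubated 48 h. Endpoint is sulforhodamine B protein staining read spectrophotometrically. Output is percent growth of treated cells relative to untreated controls.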

MDA-MB-468 = assay: Cytotoxicity against human MDA-MB-468 cells assessed as cell growth at 10^-5 M after 48 hrs by SRB assay; format: functional; conditions: MDA-MB-468, 48 h, read-out: Activity; how it was run: as §1
RPMI-8226 = assay: Cytotoxicity against human RPMI8226 cells assessed as cell growth at 10^-5 M after 48 hrs by SRB assay; format: functional; conditions: RPMI-8226, 48 h, read-out: Activity; how it was run: as §1
[1] = Induction of nitric oxide release in phosphate buffer at pH 7.4 at 0.1 mM after 5 hrs by Griess method in presence of 0.5 mM of N-acetylcysteine; format: physicochemical; conditions: pH 7.4, 5 h, 100 µM
How it was run: (§3)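 Compound in DMF diluted to final 10^-4 M in 1:1 50 mM phosphate buffer pH 7.4/MeOH with 5×10^-4 M N-acetylcysteine, 37 °C. Aliquot mixed with Griess reagent, 10 min at room temperature, A546 read. Nitrite quantified against sodium nitrite standards (10–80 nmol/mL); NO expressed as mol/mol. n = 4 reaction mixtures per compound.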

SK-OV-3 = assay: Cytotoxicity against human SKOV3 cells assessed as cell growth at 10^-5 M after 48 hrs by SRB assay; format: functional; conditions: SK-OV-3, 48 h, read-out: Activity; how it was run: as §2
SF-295 = assay: Cytotoxicity against human SF295 cells assessed as cell growth at 10^-5 M after 48 hrs by SRB assay; format: functional; conditions: SF-295, 48 h, read-out: Activity; how it was run: as §1
MCF7 = assay: Cytotoxicity against human MCF7 cells assessed as cell growth at 10^-5 M after 48 hrs by SRB assay; format: functional; conditions: MCF7, 48 h, read-out: Activity; how it was run: as §1
NCI/ADR-RES = assay: Cytotoxicity against human NCI/ADR-RES cells assessed as cell growth at 10^-5 M after 48 hrs by SRB assay; format: functional; conditions: read-out: Activity; how it was run: as §1
HL-60(TB) = assay: Cytotoxicity against human HL-60(TB) cells assessed as cell growth at 10^-5 M after 48 hrs by SRB assay; format: functional; conditions: HL-60, 48 h, read-out: Activity
How it was run: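 NCI 60-cell-line one-dose screen: compound added to cultures at a single concentration of 10^-5 M, incubated 48 h. End point by sulforhodamine B protein staining, read spectrophotometrically. Value is percent growth of treated cells relative to untreated control cells.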

[2] = Cytotoxicity against human EKVX cells assessed as cell growth at 10^-5 M after 48 hrs by SRB assay; format: functional; conditions: read-out: Activity; how it was run: as §1
Rattus norvegicus = assay: Antiinflammatory activity in albino rat assessed as inhibition of carrageenan-induced paw edema at 0.28 mmol/kg, po after 2 hrs relative to control; format: functional
How it was run: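 Adult male albino rats (120–140 g), four per group, fasted 24 h with water allowed. Test agent suspended in 0.5% w/v aqueous CMC and given orally at 0.28 mmol/kg; controls received CMC alone. After 30 min, 0.1 mL fresh 1% carrageenan in saline was injected subplantar into the right hind paw and saline into the left. Paw thickness was measured by Vernier caliper; % inhibition = [(VR−VL)control − (VR−VL)treated]/(VR−VL)control ×100. Mean ± SEM, one-way ANOVA.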

[3] = Induction of nitric oxide release in phosphate buffer at pH 7.4 at 0.1 mM after 6 hrs by Griess method in presence of 0.5 mM of N-acetylcysteine; format: physicochemical; conditions: pH 7.4, 6 h, 100 µM; how it was run: as §3
HOP-62 = assay: Cytotoxicity against human HOP62 cells assessed as cell growth at 10^-5 M after 48 hrs by SRB assay; format: functional; conditions: HOP-62, 48 h, read-out: Activity; how it was run: as §1
SNB-19 = assay: Cytotoxicity against human SNB19 cells assessed as cell growth at 10^-5 M after 48 hrs by SRB assay; format: functional; conditions: SNB-19, 48 h, read-out: Activity; how it was run: as §2
UO-31 = assay: Cytotoxicity against human UO31 cells assessed as cell growth at 10^-5 M after 48 hrs by SRB assay; format: functional; conditions: UO-31, 48 h, read-out: Activity; how it was run: as §2
ACHN = assay: Cytotoxicity against human ACHN cells assessed as cell growth at 10^-5 M after 48 hrs by SRB assay; format: functional; conditions: read-out: Activity; how it was run: as §1
MDA-MB-231 = assay: Cytotoxicity against human MDA-MB-231 cells assessed as cell growth at 10^-5 M after 48 hrs by SRB assay; format: functional; conditions: MDA-MB-231, 48 h, read-out: Activity; how it was run: as §1
786-0 = assay: Cytotoxicity against human 786-0 cells assessed as cell growth at 10^-5 M after 48 hrs by SRB assay; format: functional; conditions: 786-0, 48 h, read-out: Activity; how it was run: as §1
NCI-H460 = assay: Cytotoxicity against human NCI-H460 cells assessed as cell growth at 10^-5 M after 48 hrs by SRB assay; format: functional; conditions: NCI-H460, 48 h, read-out: Activity; how it was run: as §1
CAKI-1 = assay: Cytotoxicity against human CAKI-1 cells assessed as cell growth at 10^-5 M after 48 hrs by SRB assay; format: functional; conditions: CAKI-1, 48 h, read-out: Activity; how it was run: as §1
U-251 = assay: Cytotoxicity against human U251 cells assessed as cell growth at 10^-5 M after 48 hrs by SRB assay; format: functional; conditions: U-251, 48 h, read-out: Activity; how it was run: as §2
IGROV-1 = assay: Cytotoxicity against human IGROV1 cells assessed as cell growth at 10^-5 M after 48 hrs by SRB assay; format: functional; conditions: IGROV-1, 48 h, read-out: Activity; how it was run: as §1
SF-268 = assay: Cytotoxicity against human SF268 cells assessed as cell growth at 10^-5 M after 48 hrs by SRB assay; format: functional; conditions: SF-268, 48 h, read-out: Activity; how it was run: as §1
SR = assay: Cytotoxicity against human SR cells assessed as cell growth at 10^-5 M after 48 hrs by SRB assay; format: functional; conditions: read-out: Activity; how it was run: as §2
Malme-3M = assay: Cytotoxicity against human MALME-3M cells assessed as cell growth at 10^-5 M after 48 hrs by SRB assay; format: functional; conditions: read-out: Activity; how it was run: as §1
NCI-H522 = assay: Cytotoxicity against human NCI-H522 cells assessed as cell growth at 10^-5 M after 48 hrs by SRB assay; format: functional; conditions: NCI-H522, 48 h, read-out: Activity; how it was run: as §1
OVCAR-4 = assay: Cytotoxicity against human OVCAR4 cells assessed as cell growth at 10^-5 M after 48 hrs by SRB assay; format: functional; conditions: OVCAR-4, 48 h, read-out: Activity; how it was run: as §1
OVCAR-8 = assay: Cytotoxicity against human OVCAR8 cells assessed as cell growth at 10^-5 M after 48 hrs by SRB assay; format: functional; conditions: OVCAR-8, 48 h, read-out: Activity; how it was run: as §1

SMILES: COc1cc(-c2nnc(SC/C(=N/O)c3ccccc3)n2-c2ccccc2)cc(OC)c1OC
- growth at 10 µM (HT-29): 99.5%
- growth at 10 µM (SNB-75): 84.5%
- growth at 10 µM (MDA-MB-468): 119%
- growth at 10 µM (RPMI-8226): 73.6%
- Activity [1]: 0.16 mol/mol
- growth at 10 µM (SK-OV-3): 110%
- growth at 10 µM (SF-295): 93.1%
- growth at 10 µM (MCF7): 101%
- growth at 10 µM (NCI/ADR-RES): 98.8%
- growth at 10 µM (HL-60(TB)): 81.1%
- growth at 10 µM [2]: 97.9%
- inhibition in vivo at 280 µmol/kg (Rattus norvegicus): 61%
- Activity [3]: 0.15 mol/mol
- growth at 10 µM (HOP-62): 101%
- growth at 10 µM (SNB-19): 95.2%
- growth at 10 µM (UO-31): 69.5%
- growth at 10 µM (ACHN): 99.3%
- growth at 10 µM (MDA-MB-231): 93.7%
- growth at 10 µM (786-0): 94.7%
- growth at 10 µM (NCI-H460): 110%
- growth at 10 µM (CAKI-1): 79%
- growth at 10 µM (U-251): 94.1%
- growth at 10 µM (IGROV-1): 99%
- growth at 10 µM (SF-268): 114%
- growth at 10 µM (SR): 74.8%
- growth at 10 µM (Malme-3M): 95.3%
- growth at 10 µM (NCI-H522): 82.1%
- growth at 10 µM (OVCAR-4): 84.8%
- growth at 10 µM (OVCAR-8): 98.3%

SMILES: C=CCn1c(SC/C(=N\O)c2ccccc2)nnc1-c1ccc(OC)c(OC)c1
- growth at 10 µM (HT-29): 93.5%
- growth at 10 µM (SNB-75): 86.9%
- growth at 10 µM (MDA-MB-468): 105%
- growth at 10 µM (RPMI-8226): 83.7%
- Activity [1]: 0.24 mol/mol
- growth at 10 µM (SK-OV-3): 110%
- growth at 10 µM (SF-295): 104%
- growth at 10 µM (MCF7): 105%
- growth at 10 µM (NCI/ADR-RES): 93%
- growth at 10 µM (HL-60(TB)): 72.3%
- growth at 10 µM [2]: 101%
- inhibition in vivo at 280 µmol/kg (Rattus norvegicus): 57%
- Activity [3]: 0.13 mol/mol
- growth at 10 µM (HOP-62): 92.2%
- growth at 10 µM (SNB-19): 99.5%
- growth at 10 µM (UO-31): 77.9%
- growth at 10 µM (ACHN): 97.8%
- growth at 10 µM (MDA-MB-231): 94.4%
- growth at 10 µM (786-0): 119%
- growth at 10 µM (NCI-H460): 105%
- growth at 10 µM (CAKI-1): 90%
- growth at 10 µM (U-251): 94.2%
- growth at 10 µM (IGROV-1): 97.6%
- growth at 10 µM (SF-268): 105%
- growth at 10 µM (SR): 109%
- growth at 10 µM (Malme-3M): 92.5%
- growth at 10 µM (NCI-H522): 89%
- growth at 10 µM (OVCAR-4): 91%
- growth at 10 µM (OVCAR-8): 96.8%

SMILES: CCn1c(SC/C(=N/O)c2ccccc2)nnc1-c1ccccc1
- growth at 10 µM (HT-29): 104%
- growth at 10 µM (SNB-75): 87.8%
- growth at 10 µM (MDA-MB-468): 108%
- growth at 10 µM (RPMI-8226): 89.7%
- Activity [1]: 0.14 mol/mol
- growth at 10 µM (SK-OV-3): 89.7%
- growth at 10 µM (SF-295): 109%
- growth at 10 µM (MCF7): 112%
- growth at 10 µM (NCI/ADR-RES): 103%
- growth at 10 µM (HL-60(TB)): 103%
- growth at 10 µM [2]: 90.6%
- inhibition in vivo at 280 µmol/kg (Rattus norvegicus): 69%
- Activity [3]: 0.13 mol/mol
- growth at 10 µM (HOP-62): 111%
- growth at 10 µM (SNB-19): 99%
- growth at 10 µM (UO-31): 91.5%
- growth at 10 µM (ACHN): 105%
- growth at 10 µM (MDA-MB-231): 94.6%
- growth at 10 µM (786-0): 105%
- growth at 10 µM (NCI-H460): 102%
- growth at 10 µM (CAKI-1): 89%
- growth at 10 µM (U-251): 102%
- growth at 10 µM (IGROV-1): 106%
- growth at 10 µM (SF-268): 108%
- growth at 10 µM (SR): 94.8%
- growth at 10 µM (Malme-3M): 98.7%
- growth at 10 µM (NCI-H522): 112%
- growth at 10 µM (OVCAR-4): 85.5%
- growth at 10 µM (OVCAR-8): 111%
